Laboratory results taken from ChEMBL document CHEMBL4325899, “Synthesis and photocytotoxic activity of [1,2,3]triazolo[4,5-h][1,6]naphthyridines and [1,3]oxazolo[5,4-h][1,6]naphthyridines” (Eur J Med Chem, 2019).

Experiments:
[1] = Solubility of the compound in DMSO; format: physicochemical
HT-29 [2] = experiment: Phototoxicity against human HT-29 cells preincubated for 5 mins followed by compound washout and subsequent UV irradiation at 1.5 J/cm2 for 5 mins measured after 72 hrs by MTT assay; format: functional, cell-based; details: HT-29, light or radiation study
How it was run: (§1)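 Compounds were diluted in DMSO (0.5% final), applied in triplicate for 5 min, then washed out with PBS. After medium removal, cells were irradiated on ice for 5 min at 365 nm (1.5 J/cm²) and then kept 72 h at 37 °C. Viability was read by MTT at 540 nm and expressed relative to 0.5% DMSO controls given the same treatment. EC50 is the concentration killing 50%, as the mean ± SD of at least three experiments.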

A-375 [3] = experiment: Phototoxicity against human A375 cells preincubated for 5 mins followed by compound washout and subsequent UV irradiation at 1.5 J/cm2 for 5 mins measured after 72 hrs by MTT assay; format: functional, cell-based; details: A-375, light or radiation study; how it was run: as §1
MCF-10A = experiment: Phototoxicity against human MCF10A cells preincubated for 5 mins followed by compound washout and subsequent UV irradiation at 1.5 J/cm2 for 5 mins measured after 72 hrs by MTT assay; format: cell-based; details: light or radiation study; how it was run: as §1
[4] = Dark toxicity against human A375 cells preincubated for 5 mins followed by compound washout and measured after 72 hrs by MTT assay; format: cell-based, A-375
How it was run: (§2)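 Cells were plated and allowed to attach overnight. Compounds were diluted in DMSO (0.5% final), with each concentration in triplicate, and applied for 5 min. Cells were then washed in PBS and given fresh medium. Without irradiation, cells were held 72 h at up to 50 μM. MTT (5 mg/mL stock) was added for 4 h, crystals were dissolved in SDS/HCl overnight, and absorbance was read at 540 nm. CC50 is the concentration killing 50% of cells, taken as the mean of at least three experiments.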

[5] = Dark toxicity against human HT-29 cells preincubated for 5 mins followed by compound washout and measured after 72 hrs by MTT assay; format: cell-based; how it was run: as §2
[6] = Dark toxicity against human MCF10A cells preincubated for 5 mins followed by compound washout and measured after 72 hrs by MTT assay; format: cell-based, MCF-10A; how it was run: as §2
[7] = Dark toxicity against human MCF7 cells preincubated for 5 mins followed by compound washout and measured after 72 hrs by MTT assay; format: cell-based; how it was run: as §2
MCF7 [8] = experiment: Phototoxicity against human MCF7 cells preincubated for 5 mins followed by compound washout and subsequent UV irradiation at 1.5 J/cm2 for 5 mins measured after 72 hrs by MTT assay; format: functional, cell-based; details: MCF7, light or radiation study; how it was run: as §1
[9] = Selectivity index, ratio of EC50 for human MCF10A cells under UV irradiation at 1.5 J/cm2 to EC50 for human HT-29 cells under UV irradiation at 1.5 J/cm2; format: toxicity; details: MCF10A cells versus HT-29 cells, read-out: Ratio EC50
How it was run: (§3)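 SI is the EC50 under irradiation in non-tumor MCF10A cells divided by the EC50 under irradiation in the tumor line. Both were MTT read-outs 72 h after 1.5 J/cm² at 365 nm.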

HT-29 [10] = experiment: Phototoxicity index, ratio of CC50 for human HT-29 cells to EC50 for human HT-29 cells under UV irradiation at 1.5 J/cm2
[11] = Selectivity index, ratio of EC50 for human MCF10A cells under UV irradiation at 1.5 J/cm2 to EC50 for human MCF7 cells under UV irradiation at 1.5 J/cm2; format: toxicity; details: MCF10A cells versus MCF7 cells, read-out: Ratio EC50; how it was run: as §3
A-375 [12] = experiment: Phototoxicity index, ratio of CC50 for human A375 cells to EC50 for human A375 cells under UV irradiation at 1.5 J/cm2
[13] = Selectivity index, ratio of EC50 for human MCF10A cells under UV irradiation at 1.5 J/cm2 to EC50 for human A375 cells under UV irradiation at 1.5 J/cm2; format: toxicity; details: MCF10A cells versus A375 cells, read-out: Ratio EC50; how it was run: as §3
[14] = Phototoxicity index, ratio of CC50 for human MCF10A cells to EC50 for human MCF10A cells under UV irradiation at 1.5 J/cm2; format: cell-based, MCF-10A; details: read-out: Ratio CC50/EC50
MCF7 [15] = experiment: Phototoxicity index, ratio of CC50 for human MCF7 cells to EC50 for human MCF7 cells under UV irradiation at 1.5 J/cm2
[16] = system: Human immunodeficiency virus 1; experiment: Antiviral activity against HIV1 3B infected in human MT4 cells assessed as decrease in viral replication by p24 ELISA; format: functional; details: Human immunodeficiency virus 1, 3B, read-out: CIC95

Row | Structure (SMILES) | solubility [1] | EC50 (HT-29 [2]) | EC50 (A-375 [3]) | EC50 (MCF-10A) | CC50 at 72 h [4] | CC50 at 72 h [5] | CC50 at 72 h [6] | CC50 at 72 h [7] | EC50 (MCF7 [8]) | selectivity ratio [9] | Ratio CC50/EC50 (HT-29 [10]) | selectivity ratio [11] | Ratio CC50/EC50 (A-375 [12]) | selectivity ratio [13] | selectivity ratio [14] | Ratio CC50/EC50 (MCF7 [15]) | IC95 [16]
1 | Cc1ccc2c(C)nc3oc(-c4ccccc4)nc3c2n1 | Soluble | 6.59 µM | > 50 µM | > 50 µM | > 50 µM | > 50 µM | > 50 µM | > 50 µM | > 50 µM | > 8 | >8 |  |  |  |  |  | 
2 | COc1ccc(-c2nc3c(nc(C)c4ccc(-c5ccccc5OC)nc43)o2)cc1 | Insoluble |  |  |  |  |  |  |  |  |  |  |  |  |  |  |  | 
3 | COc1ccccc1-c1ccc2c(C)nc3c(nnn3-c3ccccc3)c2n1 | Insoluble |  |  |  |  |  |  |  |  |  |  |  |  |  |  |  | 
4 | Cc1ccc2c(C)nc3c(nnn3-c3ccccc3)c2n1 | Soluble | > 50 µM | > 50 µM | > 50 µM | > 50 µM | > 50 µM | > 50 µM | > 50 µM | > 50 µM |  |  |  |  |  |  |  | 
5 | Cc1nc2c(nnn2-c2ccccc2)c2nc(-c3ccccc3)ccc12 | Soluble | > 50 µM | > 50 µM | > 50 µM | > 50 µM | > 50 µM | > 50 µM | > 50 µM | > 50 µM |  |  |  |  |  |  |  | 
6 | COc1ccccc1-c1ccc2c(C)nc3oc(-c4ccccc4)nc3c2n1 | Soluble | 0.197 µM | 0.633 µM | 1.17 µM | > 50 µM | > 50 µM | > 50 µM | > 50 µM | 1.32 µM | 6 | >254 | 0.884 | >79 | 2 | > 43 | >38 | 
7 | COc1ccc(-c2ccc3c(C)nc4oc(-c5ccc(OC)cc5)nc4c3n2)cc1 | Insoluble |  |  |  |  |  |  |  |  |  |  |  |  |  |  |  | 
8 | COc1ccc(-c2ccc3c(C)nc4oc(-c5cc(OC)c(OC)c(OC)c5)nc4c3n2)cc1 | Insoluble |  |  |  |  |  |  |  |  |  |  |  |  |  |  |  | 
9 | COc1cc(-n2nnc3c4[nH]c(=O)ccc4c(C)nc32)cc(OC)c1OC | Insoluble |  |  |  |  |  |  |  |  |  |  |  |  |  |  |  | 
10 | COc1ccccc1-c1ccc2c(C)nc3oc(-c4cc(OC)c(OC)c(OC)c4)nc3c2n1 | Soluble | 0.197 µM | 0.764 µM | 1.86 µM | > 50 µM | > 50 µM | > 50 µM | > 50 µM | 3.53 µM | 9 | >254 | 0.527 | >65 | 2 | > 27 | >14 | 
11 | Cc1nc2oc(-c3ccccc3)nc2c2[nH]c(=O)ccc12 | Soluble | > 50 µM | 1.49 µM | > 50 µM | > 50 µM | > 50 µM | > 50 µM | > 50 µM | > 50 µM |  |  |  | >34 | 34 |  |  | 
12 | COc1ccc(-n2nnc3c4[nH]c(=O)ccc4c(C)nc32)cc1 | Soluble | > 50 µM | > 50 µM | > 50 µM | > 50 µM | > 50 µM | > 50 µM | > 50 µM | > 50 µM |  |  |  |  |  |  |  | 
13 | COc1ccc(-c2nc3c(nc(C)c4ccc(C)nc43)o2)cc1 | Soluble | 4.28 µM | > 50 µM | > 50 µM | > 50 µM | > 50 µM | > 50 µM | > 50 µM | > 50 µM | > 12 | >12 |  |  |  |  |  | 
14 | O=C(c1cc(Cc2ccccc2)cc(CN2CCCS2(=O)=O)c1)c1ncc2cccnc2c1O |  |  |  |  |  |  |  |  |  |  |  |  |  |  |  |  | 0.39 µM
15 | COc1ccc(-c2ccc3c(C)nc4c(nnn4-c4cc(OC)c(OC)c(OC)c4)c3n2)cc1 | Insoluble |  |  |  |  |  |  |  |  |  |  |  |  |  |  |  | 
16 | COc1cc(-n2nnc3c4nc(-c5ccccc5)ccc4c(C)nc32)cc(OC)c1OC | Soluble | > 50 µM | > 50 µM | > 50 µM | > 50 µM | > 50 µM | > 50 µM | > 50 µM | > 50 µM |  |  |  |  |  |  |  | 

Further lines, with some results ahead:

Row | solubility [1] | Structure (SMILES) | EC50 (HT-29 [2]) | EC50 (A-375 [3]) | EC50 (MCF-10A) | CC50 at 72 h [4] | CC50 at 72 h [5] | CC50 at 72 h [6] | CC50 at 72 h [7] | EC50 (MCF7 [8]) | selectivity ratio [9] | Ratio CC50/EC50 (HT-29 [10]) | selectivity ratio [11] | Ratio CC50/EC50 (A-375 [12]) | selectivity ratio [13] | selectivity ratio [14] | Ratio CC50/EC50 (MCF7 [15]) | IC95 [16]
17 | Insoluble | COc1ccc(-c2nc3c(nc(C)c4ccc(=O)[nH]c43)o2)cc1 |  |  |  |  |  |  |  |  |  |  |  |  |  |  |  | 
18 | Soluble | COc1ccccc1-c1ccc2c(C)nc3c(nnn3-c3cc(OC)c(OC)c(OC)c3)c2n1 | > 50 µM | > 50 µM | > 50 µM | > 50 µM | > 50 µM | > 50 µM | > 50 µM | > 50 µM |  |  |  |  |  |  |  | 
19 | Soluble | COc1ccc(-n2nnc3c4nc(-c5ccccc5OC)ccc4c(C)nc32)cc1 | > 50 µM | 1.09 µM | > 50 µM | > 50 µM | > 50 µM | > 50 µM | > 50 µM | > 50 µM | > 1 |  | > 1 | >46 | 46 |  |  | 
20 | Soluble | COc1cc(-c2nc3c(nc(C)c4ccc(-c5ccccc5)nc43)o2)cc(OC)c1OC | 0.62 µM | 1.44 µM | 4.38 µM | > 50 µM | > 50 µM | > 50 µM | > 50 µM | 5.94 µM | 7 | >81 | 0.737 | >35 | 3 | > 11 | >8 | 
21 | Insoluble | COc1cc(-n2nnc3c4nc(C)ccc4c(C)nc32)cc(OC)c1OC |  |  |  |  |  |  |  |  |  |  |  |  |  |  |  | 
22 | Insoluble | COc1ccc(-n2nnc3c4nc(-c5ccccc5)ccc4c(C)nc32)cc1 |  |  |  |  |  |  |  |  |  |  |  |  |  |  |  | 
23 | Soluble | COc1ccc(-c2ccc3c(C)nc4c(nnn4-c4ccccc4)c3n2)cc1 | 0.099 µM | 10.1 µM | 0.099 µM | > 50 µM | > 50 µM | > 50 µM | > 50 µM | 34 µM | 1.01 | >508 | 0.003 | >5 | 0.009 | > 505 | >1.5 | 
24 | Soluble | COc1ccc(-c2ccc3c(C)nc4c(nnn4-c4ccc(OC)cc4)c3n2)cc1 | 1.74 µM | 0.875 µM | > 50 µM | > 50 µM | > 50 µM | > 50 µM | > 50 µM | > 50 µM | > 29 | >29 | > 1 | >57 | 57 |  |  | 
25 | Soluble | COc1cc(-c2nc3c(nc(C)c4ccc(C)nc43)o2)cc(OC)c1OC | > 50 µM | > 50 µM | > 50 µM | > 50 µM | > 50 µM | > 50 µM | > 50 µM | > 50 µM |  |  |  |  |  |  |  | 
26 | Insoluble | Cc1nc2oc(-c3ccccc3)nc2c2nc(-c3ccccc3)ccc12 |  |  |  |  |  |  |  |  |  |  |  |  |  |  |  | 
27 | Insoluble | COc1cc(-c2nc3c(nc(C)c4ccc(=O)[nH]c43)o2)cc(OC)c1OC |  |  |  |  |  |  |  |  |  |  |  |  |  |  |  | 
28 | Soluble | Cc1nc2c(nnn2-c2ccccc2)c2[nH]c(=O)ccc12 | > 50 µM | > 50 µM | > 50 µM | > 50 µM | > 50 µM | > 50 µM | > 50 µM | > 50 µM |  |  |  |  |  |  |  | 
29 | Insoluble | COc1ccc(-c2ccc3c(C)nc4oc(-c5ccccc5)nc4c3n2)cc1 |  |  |  |  |  |  |  |  |  |  |  |  |  |  |  | 
